This note sets out measurements from ChEMBL document CHEMBL1137321, “Identification of small molecule agonists of the orphan nuclear receptors liver receptor homolog-1 and steroidogenic factor-1” (J Med Chem, 2006).

SMILES strings stand for the structures. The source made the active and inactive calls. No cut-off for these calls is given here.

T2 sequence (Q13285 whole entry): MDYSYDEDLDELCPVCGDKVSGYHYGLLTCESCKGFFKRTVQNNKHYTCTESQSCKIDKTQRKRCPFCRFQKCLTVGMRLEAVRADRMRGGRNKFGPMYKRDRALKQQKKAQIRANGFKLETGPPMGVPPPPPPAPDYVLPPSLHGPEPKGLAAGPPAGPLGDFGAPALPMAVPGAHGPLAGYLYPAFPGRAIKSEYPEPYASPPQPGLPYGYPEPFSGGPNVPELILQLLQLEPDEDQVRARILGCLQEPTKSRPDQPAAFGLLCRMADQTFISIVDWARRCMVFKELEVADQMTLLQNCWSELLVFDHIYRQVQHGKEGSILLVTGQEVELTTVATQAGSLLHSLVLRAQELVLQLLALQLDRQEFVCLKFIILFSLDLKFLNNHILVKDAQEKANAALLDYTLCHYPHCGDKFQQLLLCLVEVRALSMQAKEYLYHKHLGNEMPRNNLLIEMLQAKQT

The target of the first assay is T1, Nuclear receptor subfamily 5 group A member 2 (Homo sapiens, UniProt O00482). In words: Agonist activity at human LRH1 assessed as induction of SHP mRNA expression in HepG2 cells at 10 uM. Format: functional, cell-based.
T1 sequence (O00482 whole entry): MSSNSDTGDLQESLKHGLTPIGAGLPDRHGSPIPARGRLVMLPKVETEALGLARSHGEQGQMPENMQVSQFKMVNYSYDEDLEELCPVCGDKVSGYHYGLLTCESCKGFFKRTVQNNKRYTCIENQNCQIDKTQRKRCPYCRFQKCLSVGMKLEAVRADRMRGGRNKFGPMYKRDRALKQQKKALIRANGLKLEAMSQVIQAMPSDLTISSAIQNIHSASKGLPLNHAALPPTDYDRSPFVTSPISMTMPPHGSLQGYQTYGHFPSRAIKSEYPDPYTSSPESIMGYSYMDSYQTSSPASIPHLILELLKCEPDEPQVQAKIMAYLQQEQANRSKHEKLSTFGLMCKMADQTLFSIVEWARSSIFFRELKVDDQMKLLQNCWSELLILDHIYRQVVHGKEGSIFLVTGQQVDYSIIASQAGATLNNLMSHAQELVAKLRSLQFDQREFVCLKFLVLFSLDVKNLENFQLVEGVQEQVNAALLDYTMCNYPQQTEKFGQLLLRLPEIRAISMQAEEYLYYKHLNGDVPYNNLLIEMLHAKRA
Conditions: not given
The method, boiled down:
(§1)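 Human liver cells (HepG2 cells or primary hepatocytes) treated with 10 µM compound; SHP mRNA expression quantified by quantitative PCR.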
Consider `CCC/C=C(\CCC)C1=C(c2ccccc2)[C@]2(Nc3ccccc3)CCC[C@@H]2C1` (relative stereo), for which the outcome was Active.

The target in another assay is T1, Nuclear receptor subfamily 5 group A member 2. In words: Binding affinity to human LRH1 relative to 3-(E-Oct-4-en-4-yl)-1-phenylamino-2-phenyl-cis-bicyclo[3.3.0]oct-2-ene by FRET-based peptide recruitment assay.
Conditions: not given
The method, boiled down: (§2)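 The apo-receptor starts with 1 equiv of bound phospholipid. EC50 determined, n = 3. Relative efficacy is normalized to the reference agonist at ±5%.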
`CCCCCCCCC(C)C1=C(c2ccccc2)[C@]2(Nc3ccccc3)CCC[C@@H]2C1` (relative stereo) came in with an Efficacy of 25%.
The same measure, in the same setting: with `CCC/C=C(\CCC)C1=C(c2ccc(Br)cc2)[C@]2(Nc3ccccc3)CCC[C@@H]2C1` (relative stereo) the figure was 70%; with `c1ccc(N[C@@]23CCC[C@@H]2CC(C2CCCCC2)=C3c2ccccc2)cc1` (relative stereo), 25%.
On the same count and under the same terms, with `CCC/C=C(\CCC)C1=C(C2CCCCC2)[C@]2(Nc3ccccc3)CCC[C@@H]2C1` (relative stereo) the figure was 50%; with `CCC/C=C(\CCC)C1=C(c2cccc(OC)c2)[C@]2(Nc3ccccc3)CCC[C@@H]2C1` (relative stereo), 115%.
For `CCCCCCC1=C(c2ccccc2)[C@]2(Nc3cccc(F)c3)CCC[C@@H]2C1` (relative stereo), the Efficacy was determined as 45%.
Same read-out and setting: with `CCC/C=C(\CCC)C1=C(C)[C@]2(Nc3ccccc3)CCC[C@@H]2C1` the figure was 15%; with `CCCCCCC1=C(c2ccccc2)[C@]2(Nc3ccccc3)CCC[C@@H]2C1` (relative stereo), 45%; with `CCCCCCC1=C(c2ccccc2)[C@]2(Nc3cccc4ccccc34)CCC[C@@H]2C1` (relative stereo), 45%.
The same measure, in the same setting: with `CC1=C(c2ccccc2)[C@]2(Nc3ccccc3)CCC[C@@H]2C1` (relative stereo) the figure was 20%; with `c1ccc(N[C@@]23CCC[C@@H]2CC(c2ccccc2)=C3c2ccccc2)cc1` (relative stereo), 35%.
Take `CCC/C=C(\CCC)C1=C(CCCC)[C@]2(Nc3ccccc3)CCC[C@@H]2C1` (relative stereo): the Efficacy is 50%.
Same read-out and setting: next, `CCC/C=C(\CCC)C1=C(c2ccc3ccccc3c2)[C@]2(Nc3ccccc3)CCC[C@@H]2C1` (relative stereo): 55%.
On the same count and under the same terms, next, `CCCCCCC1=C(c2ccccc2)[C@]2(Nc3cccc(C)c3C)CCC[C@@H]2C1` (relative stereo): 30%.
On the same count and under the same terms, with `CC/C=C(\CC)C1=C(c2ccccc2)[C@]2(Nc3ccccc3)CCC[C@@H]2C1` (relative stereo) the figure was 50%; with `CCCCC(C)C1=C(c2ccccc2)[C@]2(Nc3ccccc3)CCC[C@@H]2C1` (relative stereo), 45%.
For the molecule `CCCCCCC1=C(c2ccccc2)[C@]2(Nc3ccc(Cl)cc3)CCC[C@@H]2C1` (relative stereo), the Efficacy was determined as 15%.

The target is the same in the next assay. In words: Agonist activity at human LRH1 expressed in CV1 cells assessed as SHP reporter gene transactivation by luciferase assay.
Conditions: not given
Format: functional, cell-based, CV-1.
`CCC/C=C(\CCC)C1=C(c2ccccc2)[C@]2(Nc3ccccc3)CCC[C@@H]2C1` (relative stereo): the EC50 was 1000 nM.

A further assay shares this target. Briefly: Agonist activity at human LRH1 assessed as induction of SHP mRNA expression in human primary hepatocytes at 10 uM. The note with it: Hepatocyte. Format: functional, cell-based. Put shortly: as §1
Take `CCC/C=C(\CCC)C1=C(c2ccccc2)[C@]2(Nc3ccccc3)CCC[C@@H]2C1` (relative stereo): the result was Active.

A further assay has as its target T2, Steroidogenic factor 1 (Homo sapiens, UniProt Q13285). Briefly: Binding affinity to human SF1 by FRET-based peptide recruitment assay.
Conditions: not given
Put shortly:
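FRET assay measuring recruitment of a DAX-1 peptide (aa 1-23) to human SF-1. The apo-receptor starts with 1 equiv of bound phospholipid. Relative efficacy is normalized to the reference agonist at ±5%.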
For the molecule `CCCCCCCCC(C)C1=C(c2ccccc2)[C@]2(Nc3ccccc3)CCC[C@@H]2C1` (relative stereo), the EC50 came out at 130 nM.
On the same count and under the same terms, with `CCCCCCC1=C(c2ccccc2)[C@]2(Nc3ccc(C(C)(C)C)cc3)CCC[C@@H]2C1` (relative stereo) the figure was above 10000 nM; with `CCC/C=C(\CCC)C1=C(c2ccc(Br)cc2)[C@]2(Nc3ccccc3)CCC[C@@H]2C1` (relative stereo), 170 nM; with `CCCCCCC1=C(c2ccccc2)[C@]2(Nc3ccc(OC(F)(F)F)cc3)CCC[C@@H]2C1` (relative stereo), above 10000 nM.
Molecule `CCCCCCCCCCCCC1=C(c2ccccc2)[C@]2(Nc3ccccc3)CCC[C@@H]2C1` (relative stereo) came in with an EC50 above 10000 nM.
Still for that read-out and setting: next, `c1ccc(N[C@@]23CCC[C@@H]2CC(C2CCCCC2)=C3c2ccccc2)cc1` (relative stereo): 180 nM; `CCC/C=C(\CCC)C1=C(C2CCCCC2)[C@]2(Nc3ccccc3)CCC[C@@H]2C1` (relative stereo): 10 nM; `CCC/C=C(\CCC)C1=C(c2cccc(OC)c2)[C@]2(Nc3ccccc3)CCC[C@@H]2C1` (relative stereo): 140 nM.
`CCCCCCC1=C(c2ccccc2)[C@]2(Nc3cccc(F)c3)CCC[C@@H]2C1` (relative stereo) yielded an EC50 of 560 nM.
Same read-out and setting: next, `CCC/C=C(\CCC)C1=C(C)[C@]2(Nc3ccccc3)CCC[C@@H]2C1`: above 10000 nM; `CCCCCCC1=C(c2ccccc2)[C@]2(Nc3cccc4ccccc34)CCC[C@@H]2C1` (relative stereo): above 10000 nM; `CC1=C(c2ccccc2)[C@]2(Nc3ccccc3)CCC[C@@H]2C1` (relative stereo): above 10000 nM.
The same measure, in the same setting: with `c1ccc(N[C@@]23CCC[C@@H]2CC(c2ccccc2)=C3c2ccccc2)cc1` (relative stereo) the figure was 120 nM; with `CCCCCCC1=C(c2ccccc2)[C@]2(Nc3ccc(I)cc3)CCC[C@@H]2C1` (relative stereo), above 10000 nM.
The same measure, in the same setting: next, `CCC/C=C(\CCC)C1=C(CCCC)[C@]2(Nc3ccccc3)CCC[C@@H]2C1` (relative stereo): 30 nM.
Take `CCC/C=C(\CCC)C1=C(c2ccc3ccccc3c2)[C@]2(Nc3ccccc3)CCC[C@@H]2C1` (relative stereo): the EC50 is 130 nM.
`CCCCCCC1=C(c2ccccc2)[C@]2(Nc3cccc(C)c3C)CCC[C@@H]2C1` (relative stereo) had an EC50 of 11 nM.
Same read-out and setting: with `CC/C=C(\CC)C1=C(c2ccccc2)[C@]2(Nc3ccccc3)CCC[C@@H]2C1` (relative stereo) the figure was 800 nM.
Still for that read-out and setting: with `CCCCC(C)C1=C(c2ccccc2)[C@]2(Nc3ccccc3)CCC[C@@H]2C1` (relative stereo) the figure was 130 nM; with `CCCCC/C=C(\CCCCC)C1=C(c2ccccc2)[C@]2(Nc3ccccc3)CCC[C@@H]2C1` (relative stereo), 14 nM; with `CCCCCCC1=C(c2ccccc2)[C@]2(Nc3ccc(Cl)cc3)CCC[C@@H]2C1` (relative stereo), 700 nM.

The target of a further assay is T1, Nuclear receptor subfamily 5 group A member 2. In words: Binding affinity to human LRH1 by FRET-based peptide recruitment assay.
Conditions: not given
The method, boiled down: as §2
Take `CCCCCCCCC(C)C1=C(c2ccccc2)[C@]2(Nc3ccccc3)CCC[C@@H]2C1` (relative stereo): the EC50 came out at 320 nM.
Same read-out and setting: next, `CCCCCCC1=C(c2ccccc2)[C@]2(Nc3ccc(C(C)(C)C)cc3)CCC[C@@H]2C1` (relative stereo): above 10000 nM; `CCC/C=C(\CCC)C1=C(c2ccc(Br)cc2)[C@]2(Nc3ccccc3)CCC[C@@H]2C1` (relative stereo): 160 nM; `CCCCCCC1=C(c2ccccc2)[C@]2(Nc3ccc(OC(F)(F)F)cc3)CCC[C@@H]2C1` (relative stereo): above 10000 nM.
Same read-out and setting: with `CCCCCCCCCCCCC1=C(c2ccccc2)[C@]2(Nc3ccccc3)CCC[C@@H]2C1` (relative stereo) the figure was above 10000 nM.
The same measure, in the same setting: with `c1ccc(N[C@@]23CCC[C@@H]2CC(C2CCCCC2)=C3c2ccccc2)cc1` (relative stereo) the figure was 230 nM.
As for `CCC/C=C(\CCC)C1=C(C2CCCCC2)[C@]2(Nc3ccccc3)CCC[C@@H]2C1` (relative stereo), the EC50 came to 12 nM.
Still for that read-out and setting: next, `CCC/C=C(\CCC)C1=C(c2cccc(OC)c2)[C@]2(Nc3ccccc3)CCC[C@@H]2C1` (relative stereo): 100 nM; `CCCCCCC1=C(c2ccccc2)[C@]2(Nc3cccc(F)c3)CCC[C@@H]2C1` (relative stereo): 330 nM.
The same measure, in the same setting: next, `CCC/C=C(\CCC)C1=C(C)[C@]2(Nc3ccccc3)CCC[C@@H]2C1`: 90 nM; `CCCCCCC1=C(c2ccccc2)[C@]2(Nc3ccccc3)CCC[C@@H]2C1` (relative stereo): 34 nM; `CCCCCCC1=C(c2ccccc2)[C@]2(Nc3cccc4ccccc34)CCC[C@@H]2C1` (relative stereo): 1200 nM.
The same measure, in the same setting: next, `CC1=C(c2ccccc2)[C@]2(Nc3ccccc3)CCC[C@@H]2C1` (relative stereo): 2100 nM; `c1ccc(N[C@@]23CCC[C@@H]2CC(c2ccccc2)=C3c2ccccc2)cc1` (relative stereo): 150 nM; `CCCCCCC1=C(c2ccccc2)[C@]2(Nc3ccc(I)cc3)CCC[C@@H]2C1` (relative stereo): above 10000 nM.
The molecule `CCC/C=C(\CCC)C1=C(c2ccccc2)[C@]2(Nc3ccccc3)CCC[C@@H]2C1` (relative stereo) gave an EC50 of 430 nM.
The same measure, in the same setting: next, `CCC/C=C(\CCC)C1=C(CCCC)[C@]2(Nc3ccccc3)CCC[C@@H]2C1` (relative stereo): 22 nM; `CCC/C=C(\CCC)C1=C(c2ccc3ccccc3c2)[C@]2(Nc3ccccc3)CCC[C@@H]2C1` (relative stereo): 60 nM.
On the same count and under the same terms, with `CCCCCCC1=C(c2ccccc2)[C@]2(Nc3cccc(C)c3C)CCC[C@@H]2C1` (relative stereo) the figure was 30 nM.
`CC/C=C(\CC)C1=C(c2ccccc2)[C@]2(Nc3ccccc3)CCC[C@@H]2C1` (relative stereo) came in with a concentration giving a half-maximal response (EC50) of 1400 nM.
Still for that read-out and setting: next, `CCCCC(C)C1=C(c2ccccc2)[C@]2(Nc3ccccc3)CCC[C@@H]2C1` (relative stereo): 70 nM.
Still for that read-out and setting: next, `CCCCC/C=C(\CCCCC)C1=C(c2ccccc2)[C@]2(Nc3ccccc3)CCC[C@@H]2C1` (relative stereo): above 10000 nM; `CCCCCCC1=C(c2ccccc2)[C@]2(Nc3ccc(Cl)cc3)CCC[C@@H]2C1` (relative stereo): 1000 nM.

A further assay deals with T2, Steroidogenic factor 1. In words: Binding affinity to human SF1 relative to 3-Hexyl-1-phenylamino-2-phenyl-cis-bicyclo[3.3.0]oct-2-ene1 by FRET-based peptide recruitment assay.
Conditions: not given
Put shortly:
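FRET assay measuring recruitment of a DAX-1 peptide (aa 1-23) to human SF-1. The apo-receptor starts with 1 equiv of bound phospholipid. EC50 determined, n = 3. Relative efficacy is normalized to the reference agonist at ±5%.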
As for `CCCCCCCCC(C)C1=C(c2ccccc2)[C@]2(Nc3ccccc3)CCC[C@@H]2C1` (relative stereo), the Efficacy is 95%.
Still for that read-out and setting: next, `CCC/C=C(\CCC)C1=C(c2ccc(Br)cc2)[C@]2(Nc3ccccc3)CCC[C@@H]2C1` (relative stereo): 35%; `c1ccc(N[C@@]23CCC[C@@H]2CC(C2CCCCC2)=C3c2ccccc2)cc1` (relative stereo): 65%.
The same measure, in the same setting: with `CCC/C=C(\CCC)C1=C(C2CCCCC2)[C@]2(Nc3ccccc3)CCC[C@@H]2C1` (relative stereo) the figure was 90%; with `CCC/C=C(\CCC)C1=C(c2cccc(OC)c2)[C@]2(Nc3ccccc3)CCC[C@@H]2C1` (relative stereo), 45%.
Same read-out and setting: next, `CCCCCCC1=C(c2ccccc2)[C@]2(Nc3cccc(F)c3)CCC[C@@H]2C1` (relative stereo): 70%; `c1ccc(N[C@@]23CCC[C@@H]2CC(c2ccccc2)=C3c2ccccc2)cc1` (relative stereo): 55%.
`CCC/C=C(\CCC)C1=C(c2ccccc2)[C@]2(Nc3ccccc3)CCC[C@@H]2C1` (relative stereo): the Efficacy was 50%.
On the same count and under the same terms, with `CCC/C=C(\CCC)C1=C(CCCC)[C@]2(Nc3ccccc3)CCC[C@@H]2C1` (relative stereo) the figure was 95%; with `CCC/C=C(\CCC)C1=C(c2ccc3ccccc3c2)[C@]2(Nc3ccccc3)CCC[C@@H]2C1` (relative stereo), 30%.
On the same count and under the same terms, with `CCCCCCC1=C(c2ccccc2)[C@]2(Nc3cccc(C)c3C)CCC[C@@H]2C1` (relative stereo) the figure was 20%; with `CC/C=C(\CC)C1=C(c2ccccc2)[C@]2(Nc3ccccc3)CCC[C@@H]2C1` (relative stereo), 80%; with `CCCCC(C)C1=C(c2ccccc2)[C@]2(Nc3ccccc3)CCC[C@@H]2C1` (relative stereo), 90%.
Same read-out and setting: with `CCCCC/C=C(\CCCCC)C1=C(c2ccccc2)[C@]2(Nc3ccccc3)CCC[C@@H]2C1` (relative stereo) the figure was 30%.
Turning to `CCCCCCC1=C(c2ccccc2)[C@]2(Nc3ccc(Cl)cc3)CCC[C@@H]2C1` (relative stereo), the Efficacy stood at 25%.
